Rows were chosen to be rich in hits. Some 5.7% of all compounds tested hit in one or more screens of this group.
T cruzi inh: T. cruzi replication inhibition; inhibition, % (test concentration not listed); 300,000 compounds, 1.4% hits; AID 1885; T. cruzi beta-gal in NIH3T3, luminescence, 90 h;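 active means mean inhibition across valid replicates above about 55%, limit read from the data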;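 further: signal also drops with host cell toxicity which is not excluded here; 0% = plate median of DMSO wells and 100% = zero luminescence signal; higher percent means less beta-gal luminescence so fewer parasites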
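System: NIH/3T3 fibroblasts plus reporter T. cruzi. Medium: DMEM plus 2% FBS. Probe or stimulus: 5000 reporter trypomastigotes per well. Compound: single 50 nL compound addition per well in DMSO. Incubation: co-culture of at least 90 h after 3 h attachment. Detection: GalScreen β-gal luminescence, detergent lysis, 60 min. Evaluation: parasite load inhibition, %.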
Beta cell apopt: blocks beta cell apoptosis; INS-1E cytokine-induced death, ATP luminescence, 48 h; percent of positive-control rescue, neutral wells zero; protection from apoptosis, % (concentration not given with the values); 300,000 compounds, 0.8% hits; AID 435005;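 active means Every replicate reaches about 75%, or at least half do and their mean reaches it too, limit read from the data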;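 further: 0% = cytokine-treated negative control wells and 100% = positive control rescue; higher means more ATP so stronger rescue from cytokine killing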
Mdm2 MdmX PPI: inhibitors of human Mdm2/MdmX interaction. O15151+Q00987. SaOS-2 split-luciferase Mdm2/MdmX complementation, luminescence. inhibition, % at 8 µM. 330,000 compounds, 3% hits;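 active means inhibition of at least 50% at 8 µM in the primary screen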
Target sequence (O15151 whole entry, looked up): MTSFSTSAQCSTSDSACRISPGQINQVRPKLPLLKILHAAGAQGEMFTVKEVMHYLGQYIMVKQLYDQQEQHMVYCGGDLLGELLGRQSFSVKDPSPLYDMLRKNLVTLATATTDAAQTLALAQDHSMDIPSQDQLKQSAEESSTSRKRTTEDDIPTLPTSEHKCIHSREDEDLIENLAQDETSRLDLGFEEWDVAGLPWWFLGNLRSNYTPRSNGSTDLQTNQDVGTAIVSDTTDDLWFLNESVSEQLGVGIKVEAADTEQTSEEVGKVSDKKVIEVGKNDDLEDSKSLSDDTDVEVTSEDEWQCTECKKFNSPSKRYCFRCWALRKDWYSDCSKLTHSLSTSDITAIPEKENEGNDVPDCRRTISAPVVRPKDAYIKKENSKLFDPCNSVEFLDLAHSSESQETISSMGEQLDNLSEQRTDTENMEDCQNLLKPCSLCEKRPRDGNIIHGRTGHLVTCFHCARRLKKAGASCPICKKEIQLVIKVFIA
Target sequence (Q00987 whole entry, looked up): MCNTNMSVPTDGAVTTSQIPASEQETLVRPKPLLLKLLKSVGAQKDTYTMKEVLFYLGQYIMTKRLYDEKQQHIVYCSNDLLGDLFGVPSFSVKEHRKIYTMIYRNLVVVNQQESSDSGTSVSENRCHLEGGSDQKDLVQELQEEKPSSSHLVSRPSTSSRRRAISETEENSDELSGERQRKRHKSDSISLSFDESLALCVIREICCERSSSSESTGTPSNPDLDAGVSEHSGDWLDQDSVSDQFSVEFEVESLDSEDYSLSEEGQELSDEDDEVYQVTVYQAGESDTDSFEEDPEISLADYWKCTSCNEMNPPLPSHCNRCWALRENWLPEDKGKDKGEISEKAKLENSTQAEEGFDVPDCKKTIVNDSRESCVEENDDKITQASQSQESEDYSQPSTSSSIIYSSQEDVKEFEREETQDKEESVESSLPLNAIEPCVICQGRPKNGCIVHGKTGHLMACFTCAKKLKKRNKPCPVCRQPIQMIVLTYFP
Calb FLC: C. albicans growth modulation with fluconazole; C. albicans CaCi-2 + fluconazole, Alamar Blue growth, 48 h; growth inhibition, % (no concentration beside the values); 300,000 compounds, 0.57% hits; AID 1979;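 active means growth inhibition above about 58% in most replicates, limit read from the data, passing the limit was not always enough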;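 further: all wells also contain fluconazole at 8 µg/ml as a sub-toxic cotreatment; 0% = median of DMSO wells and 100% = median of geldanamycin control wells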
CSC inhib: cancer stem cell inhibition | inhibition, % at 7.5 µM | cancer stem cell-like cells viability, luminescence | 300,000 compounds, 1.1% hits; in the data active means inhibition above about 75%; tested in HMLE shEcad cells
SKKanGAS inh: SKKanGAS growth inhibition; S. pyogenes SKKanGAS, kanamycin growth, BacTiter-Glo, 6 h; 300,000 compounds, 1.3% hits; inhibition, % at 7.5 µM;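 active means mean replicate score, as percent of positive control median, at least 50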;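 further: strain carries kanamycin resistance gene driven by streptokinase promoter and grows in 40 µg/ml kanamycin; loss of luminescence reflects streptokinase promoter inhibition or plain growth inhibition; 0% = median of DMSO wells and 100% = positive control at its reference dose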
Mdm2-MdmX conf: confirmation of human Mdm2/MdmX interaction inhibitors; shares compounds with Mdm2 MdmX PPI; Mdm2-MdmX binding, luminescent assay; inhibition, % at 8 µM; 10,000 compounds, 55% hits; in the data active means inhibition above about 40%
FLuc counter: inhibits full-length luciferase, flagging false Mdm2/MdmX hits | shares compounds with Mdm2 MdmX PPI | SaOS-2 full-length luciferase counterscreen, luminescence | inhibition, % at 8 µM | 6,200 compounds, 77% hits;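 active means mean inhibition at 8 µM reaching about 37%, which flags the compound as non-specific, limit read from the data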;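 further: p53-null SaOS-2 cells with luciferase driven by a doxycycline-inducible promoter; compound on cells about two nights before reading with doxycycline added after day one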
* marks the source's active call; other numbers are inactive results; . = no result given.

SMILES | T cruzi inh | Beta cell apopt | Mdm2 MdmX PPI | Calb FLC | CSC inhib | SKKanGAS inh | Mdm2-MdmX conf | FLuc counter
COc1cc(C(=S)N2CCN(c3cccc(Cl)c3)CC2)ccc1O | -6.8 | 2.0 | 54.7* | -7.9 | -11.7 | -0.2 | 54.8* | 50.7*
CNS(=O)(=O)c1cccc(C(=O)NCC(c2ccco2)N(C)C)c1 (stereo not drawn) | -6.5 | -0.4 | -10.2 | -4.2 | 0.2 | -0.8 | . | .
O=C(NCCC1CCCCN1S(=O)(=O)c1ccc(F)cc1)C(=O)Nc1ccccc1F (stereo not drawn) | -6.9 | . | 6.1 | 8.0 | -1.2 | 1.5 | . | .
CS(=O)(=O)c1ccc2nc(NC(=O)Nc3ccc(Cl)c(Cl)c3)sc2c1 | 14.4 | 33.4 | 54.4* | -16.2 | -0.3 | 1.9 | 9.2 | .
C=CC(=O)Nc1ccc(Nc2nc(NC3CCC(N(C)C)CC3)nc3c2ncn3C(C)C)cc1 (stereo not drawn) | . | 43.2 | 96.3* | . | . | . | 100.2* | 52.2*
Cc1ccc(S(=O)(=O)N2CCN(C(=O)COC(=O)C3CCC3)CC2)cc1 | -7.2 | . | 6.6 | 8.6 | -10.4 | -0.3 | . | .
COc1ccc(Nc2nc(-c3sc(C)nc3C)cs2)c(OC)c1 | -26.1 | . | 64.6* | -35.9 | 57.3 | -0.6 | 56.3* | 63.2*
Cc1ccc2[nH]c(=O)c(CN(Cc3cccs3)Cc3nnnn3Cc3ccccc3)cc2c1 | 32.4 | -8.5 | 50.0 | 1.5 | 5.4 | 14.4 | 21.4 | .
COc1ccc2nc(NC(=O)C3CC(=O)N(c4ccccc4)C3)sc2c1 (stereo not drawn) | 4.9 | 4.7 | 18.2 | 24.7 | -3.6 | 7.7 | . | .
O=C(Cc1nc2ccccc2[nH]1)c1cccc([N+](=O)[O-])c1 | 23.2 | 58.7 | 87.3* | 18.4 | 90.8* | 15.8 | 77.0* | 38.6*
Cc1cccc(C(=O)Nc2nnc(C3=COCCO3)o2)c1 | -11.4 | -3.1 | -15.0 | 10.0 | -15.5 | -2.7 | . | .
COc1ccc(-c2c[n+]3c4n2CCCCC4=C(c2ccccc2)C3)cc1 | 61.7* | . | 67.2* | -35.0 | . | 11.3 | 16.8 | .
COc1ccc(-c2c[n+](CC(=O)c3ccccc3)c3n2CCCCC3)cc1 | 27.9 | 12.3 | 20.7 | -4.1 | 12.8 | 8.4 | . | .
Oc1ccc(C(=S)N2CCN(c3cccc(Cl)c3)CC2)cc1 | 13.5 | 1.7 | 11.3 | -16.4 | -13.6 | . | . | .
O=C1C(Cl)=C(NCCN2CCCCC2)C(=O)c2ccccc21 | 67.2* | 112.2* | 98.9* | -1.5 | 107.5* | 24.5 | 11.7 | .
O=C1N[C@@H](Cc2ccccc2)C(=O)N2[C@H]3Nc4ccccc4[C@@]3([C@]34C[C@H]5C(=O)N[C@@H](Cc6ccccc6)C(=O)N5[C@H]3Nc3ccccc34)C[C@@H]12 | 8.4 | -1.3 | 52.8* | -4.6 | -13.0 | 11.3 | 19.5 | .
CN1Cc2c(N3CCOCC3)nc3sc(C(=O)c4ccc(Br)cc4)c(N)c3c2CC1(C)C | 23.1 | 48.2 | 90.6* | 73.3 | 101.7* | 16.5 | 61.2* | 84.4*
COc1cc(OC)c(OC)cc1CNC(=O)c1cc(S(=O)(=O)N2CCOCC2)ccc1F | . | -3.1 | 13.2 | . | . | . | . | .
CCSc1ccc(C(=O)Nc2ccc(Br)cn2)cc1[N+](=O)[O-] | 26.5 | 7.6 | 16.5 | -9.5 | 0.6 | -15.8 | . | .
O=C(CCC1CCCC1)NNC(=O)c1cccc(Cl)c1 | -1.2 | -1.5 | 0.5 | 6.9 | . | -0.1 | . | .
COc1cc2nc(CN(C)Cc3ccc(Cl)cc3)[nH]c(=O)c2cc1OC | -2.8 | -8.8 | 21.6 | -2.9 | -18.0 | -6.8 | . | .
Cc1cccc(N(C)S(=O)(=O)c2ccc(-c3cc(C)no3)s2)c1 | 13.7 | 6.6 | 64.5* | 22.7 | 14.0 | -6.7 | 50.8* | 88.6*
CC(C)c1cc(C(=O)NC2CCCc3c2cnn3-c2ccccc2F)no1 (stereo not drawn) | -9.5 | 16.2 | 89.7* | 23.0 | 3.4 | 0.9 | 76.7* | 29.3
COC(=O)/C(=C\c1ccc(O)cc1)c1nc2ccccc2[nH]1 | -1.4 | -9.5 | -7.9 | 11.1 | -13.6 | 16.4 | . | .
CCN1CCN(c2ccc(S(=O)(=O)N3CCOCC3)cc2NC(=O)c2ccccc2OC(F)F)CC1 | 22.4 | -12.9 | 14.3 | 34.7 | 18.7 | 11.7 | . | .
SMILES | T cruzi inh | Beta cell apopt | Mdm2 MdmX PPI | Calb FLC | CSC inhib | SKKanGAS inh | Mdm2-MdmX conf | FLuc counter
COc1ccc([C@H]2CC(=O)C=C(c3ccc(CNC(=O)OC(C)(C)C)cc3)C2)cc1 | . | 35.9 | 4.4 | . | 1.6 | . | . | .
O=C(/C=C/c1c(F)cccc1Cl)NCc1ccco1 | 2.5 | -4.0 | -1.4 | 5.5 | -3.1 | -6.7 | . | .
Brc1ccc2c(c1)OCCOCCOc1cc(Br)ccc1OCCOCCOCCO2 | 64.9* | 19.2 | 74.0* | 3.2 | 6.3 | 0.8 | 39.5 | 59.7*
CCN(CC)CCCNC(=O)c1sc2ncn(CC(=O)Nc3ccc(C)c(Cl)c3)c(=O)c2c1C | 49.7 | -3.7 | 53.4* | 10.5 | -2.6 | 12.8 | 20.9 | .
CCOc1ccc2nc3cc(NCc4ccc(OC)cc4)ccc3c(N)c2c1 | 52.6 | 28.2 | 96.7* | 102.0* | 120.8* | 13.0 | 84.7* | 15.4
O=C(Cn1cnc2sc(-c3ccccc3)cc2c1=O)NCCc1ccccc1 | -5.4 | 4.4 | 92.7* | 1.5 | -0.5 | 4.2 | 35.0 | 97.6*
Nc1nc(-c2ccccc2)nc(-c2ccccc2O)n1 | -1.5 | 3.4 | 62.4* | 45.0 | 11.3 | 14.2 | 24.9 | .
O=C(Oc1c(-c2ccccc2Cl)oc2ccccc2c1=O)c1ccc(Cl)cc1 | 1.8 | 0.5 | 67.3* | 10.1 | 7.5 | -18.0 | 52.7* | 47.5*
O=C(NC(=S)Nc1ccc(F)c(Cl)c1)C1CC1 | -15.9 | -1.5 | 14.7 | 11.3 | 3.9 | 0.9 | . | .
COc1cc(-c2cc(C(=O)Nc3ccncc3)c3ccccc3n2)cc(OC)c1OC | . | 18.9 | 17.6 | . | . | . | . | .
COc1ccc(NC(=O)C(=O)NNC(=O)COc2ccc(OC)cc2)cc1 | -19.9 | -2.7 | 14.4 | 36.0 | 5.6 | 0.6 | . | .
O=C(CN(c1cccc(Br)c1)S(=O)(=O)c1ccccc1)N/N=C/c1cc([N+](=O)[O-])ccc1O | -17.9 | . | 51.6* | 3.4 | 22.7 | 118.9* | 35.2 | .
O=C(CN1C(=O)c2ccccc2S1(=O)=O)c1ccc2c(c1)OCCO2 | -8.2 | -2.4 | 98.4* | 6.8 | -6.5 | 35.4 | 99.2* | 56.2*
Clc1ccc2c(c1)C(C1=NCCN1)c1ccccc1CS2 (stereo not drawn) | -5.5 | 6.3 | 50.9* | 20.3 | 41.2 | 1.7 | 52.6* | 47.5*
Cc1ccc(Nc2c(N)c(=O)oc3ccccc23)cc1 | -11.2 | 8.1 | 57.7* | -26.9 | 40.6 | -0.2 | 36.5 | .
COc1cc2sc(-c3ccccc3OC)c(-c3ccc(OCCN4CCOCC4)cc3)c2cc1OC | . | . | 60.5* | . | . | . | 9.3 | .
O=C(/C=C/c1ccccc1)NC(NC(=S)Nc1cccc(Cl)c1)C(Cl)(Cl)Cl (stereo not drawn) | 59.0* | . | 98.1* | 0.8 | 71.7 | 100.9* | 68.2* | 25.6

Screening data deposited in PubChem BioAssay by several laboratories.
